# A selection: hits, their analogues and other compounds. The true share with any hit is near 0.62%.
# PMI activator: activators of human PMI, primary screen, biochemical, fluorescence intensity, near-Km mannose 6-phosphate | Mannose-6-phosphate isomerase (Homo sapiens), P34949 | purified human PMI, coupled resazurin fluorescence, 20 min; hits give high values; 1 = vehicle control, 0 substrate-free wells | activation factor at 20 µM | 0.005% of 190,000 active | AID 1214, 2008;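 active = activation factor of 2 or more at 20 µM, relative to plate controls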
# TNAP act hiacc: TNAP activators at high phosphate acceptor level, primary screen, biochemical, luminescence, uHTS; Alkaline phosphatase, tissue-nonspecific isozyme (Homo sapiens), P05186; purified TNAP, CDP-star luminescence, 1 M DEA, 30 min; hits give high values; 0 = EDTA background, 1 = DMSO-only activity; activation factor at 20 µM; 200,000 tested, under 10 active;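 active = activation factor at least 2 at 20 µM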
# Target sequence (P05186 whole entry, looked up): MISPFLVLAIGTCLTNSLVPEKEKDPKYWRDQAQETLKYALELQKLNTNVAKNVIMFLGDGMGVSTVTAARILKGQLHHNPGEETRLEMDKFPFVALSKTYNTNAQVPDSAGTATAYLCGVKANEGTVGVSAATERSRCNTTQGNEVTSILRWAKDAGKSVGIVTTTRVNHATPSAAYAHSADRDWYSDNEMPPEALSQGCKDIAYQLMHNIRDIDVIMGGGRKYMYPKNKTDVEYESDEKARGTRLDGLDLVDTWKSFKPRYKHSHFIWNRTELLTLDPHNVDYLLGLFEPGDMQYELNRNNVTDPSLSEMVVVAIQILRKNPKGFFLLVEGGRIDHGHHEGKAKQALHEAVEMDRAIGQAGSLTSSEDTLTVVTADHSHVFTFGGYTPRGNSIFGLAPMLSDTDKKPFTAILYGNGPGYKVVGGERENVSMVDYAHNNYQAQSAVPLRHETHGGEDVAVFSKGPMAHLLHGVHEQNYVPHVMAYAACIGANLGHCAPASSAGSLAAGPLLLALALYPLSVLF
#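 Measured by: Luminescent substrate turnover signal | Test system: Human TNAP | Input: TNAP 1/800 final | Dosing: 20 µM single point | Schedule: 30 min, room temperature | Controls: EDTA wells as negative control, DMSO wells as positive control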
# PMI act hi M6P: human PMI activators, high substrate, primary screen, biochemical, fluorescence intensity, near-saturating mannose 6-phosphate; Mannose-6-phosphate isomerase (Homo sapiens), P34949; coupled PMI enzyme assay, resazurin fluorescence, 20 min; hits give high values; 1 = untreated enzyme, 0 = substrate-free blank; activation factor at 20 µM; 0.34% of 190,000 active; AID 1216, 2008;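 active = activation factor of 2 or more at 20 µM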
#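 Test system: human phosphomannose isomerase with PGI, G6PDH, diaphorase coupling enzymes; Amount: PMI at 15 ng/mL final; Reagent: Mannose-6-phosphate 1.0 mM (near-saturating) plus 0.22 mM NADP+; Timing: 20 min, room temperature; Technique: resorufin fluorescence at Ex 544/Em 590 nm; Dosing: 20 µM single dose.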
# TNAP inh hi DEA: human TNAP enzyme inhibitors, primary screen, biochemical, luminescent, high phosphate acceptor level, uHTS | Alkaline phosphatase, tissue-nonspecific isozyme (Homo sapiens), P05186 | 0.03% of 200,000 active | inhibition, % at 20 µM | purified TNAP, CDP-star luminescence, 1 M DEA | AID 1135, 2008;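 active = over 50% inhibition of tissue-nonspecific alkaline phosphatase at 20 µM in the single-dose screen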;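 note: plate controls were DMSO wells for no effect and EDTA-quenched wells as full inhibition for full effect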
# TNAP inh noacc: human TNAP enzyme inhibitors, primary screen, biochemical, luminescent, no phosphate acceptor, uHTS. Alkaline phosphatase, tissue-nonspecific isozyme (Homo sapiens), P05186. purified TNAP, CDP-star luminescence, 30 min. inhibition, % at 20 µM. 0.26% of 200,000 active. AID 1012, 2008;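 active = tissue-nonspecific alkaline phosphatase inhibition above about 50% at 20 µM in the single-dose screen, limit read from the data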;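 note: 0% = DMSO negative control and 100% = EDTA positive control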
# The depositor's hits bear a star.
SMILES,PMI activator,TNAP act hiacc,PMI act hi M6P,TNAP inh hi DEA,TNAP inh noacc
CNCCOc1ccccc1OC(C)C,0.7,1,0.8,-1.2,-11.7
COc1ccccc1Nc1nc(-c2c(C)[nH]c3ccccc23)cs1,1.2,1,2*,-2.0,1.8
Brc1ccc(-c2nn3c(-c4ccco4)nnc3s2)o1,1.1,1,2*,-1.2,-6.8
O=C1NC(=Nc2ccccc2)S/C1=C\C=C\c1ccco1,1,0.9,1,9.4,56.1*
Cc1ccc(/C=C2\CCCC3=C2NC(=S)NC3c2ccc(C)cc2)cc1 (centres undefined),1.6,0.9,2*,9.0,6.1
Cc1cc(C)n2[nH]c(=O)c(N=Nc3ccc(S(N)(=O)=O)cc3)c2n1,0.9,0.8,0.9,21.4,91.2*
O=C(N/N=C/c1ccncc1)c1cccc(NC(=O)c2ccc(Cl)cc2)c1,1.6,0.9,2.4*,5.5,-19.5
c1ccc(Cn2ncc3c2ncn2c(-c4ccncc4)nnc32)cc1,1,1.1,1.1,-6.3,23.6
CCOC(=O)c1cc(NC(=O)Nc2cc(C)ccn2)c(C)nc1C,1.1,0.9,1.2,8.7,7.2
O=C(Nc1ccccc1Cl)c1ccccc1Cl,0.9,1,0.9,-4.3,-6.7
N/C(COc1ncn(-c2ccccc2)n1)=N\S(=O)(=O)c1ccc(Cl)cc1Cl,0.9,0.5,0.9,47.8,63.2*
Cc1cc(SCC(=O)N/N=C/c2ccc(O)c(O)c2)c(C)cc1Br,0.8,0.9,0.8,12.2,50.2*
COc1cccc(N=C2SC(CC(=O)Nc3ccccc3)C(=O)N2Cc2ccccn2)c1 (centres undefined),1.1,1,0.9,-4.4,-5.6
COCCNc1c(-c2cc3ccc(C)c(C)c3[nH]c2=O)nc2ccccn12,0.9,1,0.8,-0.2,-0.9
CCOc1ccc(CC(=O)C2C(=O)CCCC2=O)cc1OCC,1.4,1,2.1*,-2.4,-0.6
O=C(CSc1ncn[nH]1)Nc1nc(-c2ccccc2)ns1,0.9,1,1,-3.4,76.2*
CCOC(=O)C(NCc1ccccc1)(NC(=O)c1ccccc1)C(F)(F)F (centres undefined),0.9,1.1,1,-5.7,-8.4
CCOC(=O)c1c(C)nc(C)c2c(=O)oc3ccccc3c12,1.1,1,1.1,-2.2,-8.6
Cc1ccc(-c2nc(SCC(=O)c3c(N)n(C)c(=O)n(C)c3=O)n[nH]2)cc1,1.1,0.9,1.1,8.3,88.0*
CN1/C(=C\C=C2/SC(=S)N(CC(=O)O)C2=O)C(C)(C)c2ccccc21,0.8,0.5,0.8,50.1*,52.1*
COc1cc(/C=N/N=C2/C(=O)Nc3ccccc32)cc(OC)c1O,0.8,0.4,0.6,56.0*,49.4
CC1CC(C)(C)N(C(=O)CN2C(=O)c3ccccc3C2=O)c2ccccc21 (centres undefined),1,1,1,-1.1,-5.4
COc1ccc(C2=Nn3c(nnc3-c3ccco3)SC2)cc1,1.2,1.1,1.2,-9.1,16.1
Cc1noc(NS(=O)(=O)c2ccc(NC(=O)CSc3nc4ccccc4[nH]3)cc2)c1C,1,1,1,-1.3,-9.0
COc1ccccc1-c1ccc(/C=C2/C=C(C)OC2=O)o1,1.6,0.9,2*,5.9,19.5
SMILES,PMI activator,TNAP act hiacc,PMI act hi M6P,TNAP inh hi DEA,TNAP inh noacc
CC(C)C(=O)n1nc(-c2cccnc2)nc1NCc1cccs1,1,1,1,-2.3,42.0
Cc1cc(C)cc(C(=O)N2CC(=O)Nc3ccccc32)c1,1,1,1,-4.7,-9.1
COC(=O)C1CC(O)CN1C(=O)NC1CCCCC1 (centres undefined),1.6,1,2.4*,-3.0,-7.4
CC(C)(C)c1nc2ccccc2c2nnc(SCC(=O)Nc3nc4ccccc4s3)n12,1,0.5,1,51.5*,4.1
CNC(=O)c1nnsc1S(=O)(=O)c1ccc(Cl)cc1,0.9,1,0.9,-4.4,-4.9
O=C1NC2(CCC3(CC2)OCCO3)NN1c1ccccc1,1.6,1,2.3*,-3.4,-8.7
O=C(/C=C/NCC(=O)c1ccccc1)c1ccc(Br)cc1,1.6,0.9,2.1*,5.1,0.0
COc1ccc(/C=C/CN2CCCC(CO)(Cc3cccc(Cl)c3)C2)cc1 (centres undefined),0.8,1.1,0.9,-5.6,-3.4
CN(C)C=NC(=O)c1cc(C(=O)c2ccc(Cl)cc2Cl)c[nH]1,0.9,1,0.9,-1.7,-3.0
COc1cc(C(=O)OCC(=O)NC(=O)C2CCCCC2)ccc1OC(F)F,1,1,0.9,-3.2,-3.5
Cn1ccnc1C(=O)c1cc(SCC(=O)N2CCOCC2)nc2ccccc12,1.1,1,1,-1.4,-11.5
COc1ccc(/C(C)=N/Nc2cccc(C(=O)O)c2)cc1OC,1.6,1,2.5*,2.1,-15.1
Cc1cc(C(F)(F)F)nc(SCCN2CCOCC2)c1C#N,1.7,1,2.2*,-3.4,-11.6
CCC1(C(=O)c2ccc(Cl)cc2)C2c3ccccc3OC(=O)C21C(=O)Nc1ccccc1 (centres undefined),0.9,1,0.9,3.3,-0.3
CCOc1ccc(C2CC(c3c(O)c4ccccc4oc3=O)=NN2c2ccccc2)cc1OC (centres undefined),1.6,1,2.6*,3.7,-22.8
O=c1cc(-c2ccc(O)c(O)c2)oc2c(C3O[C@H](CO)[C@@H](O)[C@H](O)[C@H]3O)c(O)cc(O)c12 (some centres undefined),0.5,0.8,0.9,16.2,52.8*
CC1(C)Cc2ccccc2C2CC(O)C(=O)N21 (centres undefined),1.4,1,2*,-2.6,-11.0
O=C(NCC1CCCN(C(=O)NCc2ccccc2)C1)c1ccc2c(c1)OCO2 (centres undefined),0.9,1,0.9,-0.3,-2.9
O=C(O)c1cc(Cl)c2c(c1)[C@@H]1C=CC[C@@H]1[C@H](c1ccc(S(=O)(=O)N3CCOCC3)cc1)N2,1.4,1,1.7,-0.6,-8.6
N=C(N)SCc1cn2ccccc2n1,1.1,1,1.1,-0.1,58.9*
CCOC(=O)c1sc(NC(=O)CSc2nc(C)cc(C)n2)c(C#N)c1C,1,1,0.9,-4.6,-15.9
Cc1ccc(N2NC3(CCN(C(N)=O)CC3)NC2=O)cc1,1.6,1,2.3*,-3.1,-8.9
C/C(=N\Nc1cccc(C(=O)O)c1)c1ccc(Cl)s1,1.8,1,2.6*,-2.5,-13.7

# High-throughput results: PubChem BioAssay, Sanford-Burnham Center for Chemical Genomics
